Assay results taken from ChEMBL document CHEMBL1126705, “16 beta-([18F]fluoro)estrogens: systematic investigation of a new series of fluorine-18-labeled estrogens as potential imaging agents for estrogen-receptor-positive breast tumors” (J Med Chem, 1993).
Blank lines part the entries; values can stand above or below the molecule they belong to.

Columns and labels:
Rattus norvegicus [1] = assay: Tested in vivo for the biodistribution in rat liver at 1 hour after intravenous dose of 50 microCi of drug in 10%ethanol saline; type: ADME, organism-based
Method in brief: (§1)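 Immature (25-day-old) female Sprague-Dawley rats, ether-anesthetized, given the fluorine-18-labeled estrogen by femoral vein injection in 10% ethanol saline. […] Other groups were killed by decapitation at 1 or 3 h. Blood and organs were weighed and gamma-counted. Data are % injected dose/g, mean ± SD, typically n = 5 per group.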

Rattus norvegicus [2] = assay: Tested in vivo for the biodistribution in rat muscle at 1 hour after intravenous dose of 50 microCi of drug in 10%ethanol saline; type: ADME, organism-based, Muscle tissue; method in brief: as §1
Rattus norvegicus [3] = assay: Tested in vivo for the biodistribution in blood of female rat at 1 hour after intravenous dose of 50 microCi of the drug and 15 u g of estradiol; type: ADME, organism-based
Rattus norvegicus [4] = assay: Tested in vivo for the biodistribution in rat bone at 1 hour after intravenous dose of 50 microCi of drug in 10%ethanol saline; type: ADME, organism-based, Bone element
Method in brief: (§2)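 Ether-anesthetized 25-day-old female Sprague-Dawley rats (~40–53 g) got the [18F] tracer in 10% ethanol saline via femoral vein. Rats were decapitated at 1 or 3 h, and blood and organs were weighed and gamma-counted. Values are % injected dose/g as mean ± SD, n = 5 per time point.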

Rattus norvegicus [5] = assay: Tested in vivo for the biodistribution in rat ovaries at 1 hour after intravenous dose of 50 microCi of the drug and 15 ug of estradiol; type: ADME, organism-based, Female gonad; method in brief: as §1
Rattus norvegicus [6] = assay: Tested in vivo for the biodistribution in rat uterus at 1 hour after intravenous dose of 50 microCi of drug in 10%ethanol saline; type: ADME, organism-based
Method in brief: (§3)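 Female Sprague-Dawley rats, 25 days old (~40–53 g), ether-anesthetized, given the 18F-labeled estrogen iv via femoral vein in 10% ethanol saline. […] Others were sacrificed by decapitation at 1 or 3 h. Blood and organs were excised, weighed and gamma counted as % injected dose/g, mean ± SD, typically n = 5 (4–6).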

[7] = biological target: T1, Estrogen receptor (Rattus norvegicus) (UniProt P06211+Q62986)
Rattus norvegicus [8] = assay: Tested in vivo for the biodistribution in rat uterus after 3 hours following an intravenous dose of 50 microCi of drug in 10%ethanol saline; type: ADME, organism-based; method in brief: as §1
Rattus norvegicus [9] = assay: Tested in vivo for the biodistribution in rat kidney at 1 hour after intravenous dose of 50 microCi of the drug and 15 u g of estradiol; type: ADME, organism-based; method in brief: as §1
[10] = Partition coefficient (logP); type: physicochemical; settings: octanol/water
Method in brief: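 Octanol/water log P estimated from log k'w measured by reversed-phase HPLC (Minick method) on a C8 silica column.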

Rattus norvegicus [11] = assay: Tested in vivo for the biodistribution in rat uterus at 1 hour after intravenous dose of 50 microCi of the drug and 15 ug of estradiol; type: ADME, organism-based; method in brief: as §3
Rattus norvegicus [12] = assay: Tested in vivo for the biodistribution in rat ovaries after 3 hours following an intravenous dose of 50 microCi of drug in 10%ethanol saline; type: ADME, organism-based, Female gonad; method in brief: as §1
Rattus norvegicus [13] = assay: Tested in vivo for the biodistribution in rat muscle at 1 hour after intravenous dose of 50 microCi of the drug and 15 ug of estradiol; type: ADME, organism-based, Muscle tissue; method in brief: as §1
Rattus norvegicus [14] = assay: Tested in vivo for the biodistribution in rat uterus/blood at 1 hour after intravenous dose of 50 microCi of drug in 10%ethanol saline; type: ADME, organism-based; method in brief: as §3
Rattus norvegicus [15] = assay: Tested in vivo for the biodistribution in blood of female rat at 1 hour after intravenous dose of 50 microCi of drug in 10%ethanol saline; type: ADME, organism-based; method in brief: as §2
Rattus norvegicus [16] = assay: Tested in vivo for the biodistribution in blood of female rat after 3 hours following an intravenous dose of 50 microCi of drug in 10%ethanol saline; type: ADME, organism-based; method in brief: as §2
Rattus norvegicus [17] = assay: Tested in vivo for the biodistribution in rat uterus/muscle after 3 hours following an intravenous dose of 50 microCi of drug in 10%ethanol saline; type: ADME, organism-based, Muscle tissue; method in brief: as §3
Rattus norvegicus [18] = assay: Tested in vivo for the biodistribution in rat liver at 1 hour after intravenous dose of 50 microCi of the drug and 15 u g of estradiol; type: ADME, organism-based; method in brief: as §1
Rattus norvegicus [19] = assay: Tested in vivo for the biodistribution in rat ovaries at 1 hour after intravenous dose of 50 microCi of drug in 10%ethanol saline; type: ADME, organism-based, Female gonad; method in brief: as §1
Rattus norvegicus [20] = assay: Tested in vivo for the biodistribution in rat kidney after 3 hours following an intravenous dose of 50 microCi of drug in 10%ethanol saline; type: ADME, organism-based; method in brief: as §2
Rattus norvegicus [21] = assay: Tested in vivo for the biodistribution in rat liver after 3 hours following an intravenous dose of 50 microCi of drug in 10%ethanol saline; type: ADME, organism-based; method in brief: as §1
[22] = biological target: T1, Estrogen receptor (Rattus norvegicus); remark: listed apart in the source
Rattus norvegicus [23] = assay: Tested in vivo for the biodistribution in rat muscle after 3 hours following an intravenous dose of 50 microCi of drug in 10%ethanol saline; type: ADME, organism-based, Muscle tissue; method in brief: as §1
Rattus norvegicus [24] = assay: Tested in vivo for the biodistribution in rat uterus/blood after 3 hours following an intravenous dose of 50 microCi of drug in 10%ethanol saline; type: ADME, organism-based; method in brief: as §3
Rattus norvegicus [25] = assay: Tested in vivo for the biodistribution in rat kidney at 1 hour after intravenous dose of 50 microCi of drug in 10%ethanol saline; type: ADME, organism-based; method in brief: as §2
[26] = biological target: T2, Sex hormone-binding globulin (Homo sapiens) (UniProt P04278); assay: Relative binding affinity against sex steroid binding protein (SBP)
T2 sequence (whole entry): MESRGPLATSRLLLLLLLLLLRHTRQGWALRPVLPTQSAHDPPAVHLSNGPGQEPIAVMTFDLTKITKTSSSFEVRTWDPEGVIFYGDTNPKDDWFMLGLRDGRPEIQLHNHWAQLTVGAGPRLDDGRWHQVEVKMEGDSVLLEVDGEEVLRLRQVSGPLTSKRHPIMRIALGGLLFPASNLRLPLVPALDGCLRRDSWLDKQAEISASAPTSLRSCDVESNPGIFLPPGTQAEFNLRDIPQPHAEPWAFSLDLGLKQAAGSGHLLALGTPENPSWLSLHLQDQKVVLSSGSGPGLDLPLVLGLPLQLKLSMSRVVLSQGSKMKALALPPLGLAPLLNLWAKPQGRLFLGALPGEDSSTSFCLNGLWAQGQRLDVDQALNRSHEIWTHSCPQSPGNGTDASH

[27] = biological target: T3, Alpha-fetoprotein (Rattus norvegicus) (UniProt P02773); assay: Relative binding affinity for Alphafetoprotein
T3 sequence (whole entry): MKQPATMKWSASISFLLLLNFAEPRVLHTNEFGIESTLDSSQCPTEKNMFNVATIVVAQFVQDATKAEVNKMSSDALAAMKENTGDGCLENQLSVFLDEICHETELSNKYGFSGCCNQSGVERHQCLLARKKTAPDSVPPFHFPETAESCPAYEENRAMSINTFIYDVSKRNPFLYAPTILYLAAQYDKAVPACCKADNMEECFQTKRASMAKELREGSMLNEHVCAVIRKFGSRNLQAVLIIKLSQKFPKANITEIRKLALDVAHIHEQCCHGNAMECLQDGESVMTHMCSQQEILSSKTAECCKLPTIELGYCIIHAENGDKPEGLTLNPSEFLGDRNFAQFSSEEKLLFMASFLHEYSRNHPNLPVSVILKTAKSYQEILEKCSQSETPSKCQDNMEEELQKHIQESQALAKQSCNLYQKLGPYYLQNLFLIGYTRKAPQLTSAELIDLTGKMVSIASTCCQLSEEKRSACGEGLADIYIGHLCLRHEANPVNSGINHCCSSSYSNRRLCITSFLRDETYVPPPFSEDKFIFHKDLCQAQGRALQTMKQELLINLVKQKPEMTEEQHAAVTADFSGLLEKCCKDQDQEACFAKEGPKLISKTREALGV

Rattus norvegicus [28] = assay: Tested in vivo for the biodistribution in rat bone at 1 hour after intravenous dose of 50 microCi of the drug and 15 ug of estradiol; type: ADME, organism-based, Bone element
Rattus norvegicus [29] = assay: Tested in vivo for the biodistribution in rat thymus at 1 hour after intravenous dose of 50 microCi of the drug and 15 ug of estradiol; type: ADME, organism-based; method in brief: as §1
Rattus norvegicus [30] = assay: Tested in vivo for the biodistribution in rat thymus at 1 hour after intravenous dose of 50 microCi of drug in 10%ethanol saline; type: ADME, organism-based; method in brief: as §1
Rattus norvegicus [31] = assay: Tested in vivo for the biodistribution in rat fat at 1 hour after intravenous dose of 50 microCi of the drug and 15 ug of estradiol; type: ADME, organism-based, Adipose tissue
Rattus norvegicus [32] = assay: Tested in vivo for the biodistribution in rat fat after 3 hours following an intravenous dose of 50 microCi of drug in 10%ethanol saline; type: ADME, organism-based, Adipose tissue; method in brief: as §2
Rattus norvegicus [33] = assay: Tested in vivo for the biodistribution in rat uterus/muscle at 1 hour after intravenous dose of 50 microCi of the drug and 15 ug of estradiol; type: ADME, organism-based, Muscle tissue; method in brief: as §3
Rattus norvegicus [34] = assay: Tested in vivo for the biodistribution in rat thymus after 3 hours following an intravenous dose of 50 microCi of drug in 10%ethanol saline; type: ADME, organism-based; method in brief: as §1
Rattus norvegicus [35] = assay: Tested in vivo for the biodistribution in rat bone after 3 hours following an intravenous dose of 50 microCi of drug in 10%ethanol saline; type: ADME, organism-based, Bone element; method in brief: as §2
Rattus norvegicus [36] = assay: Tested in vivo for the biodistribution in rat fat at 1 hour after intravenous dose of 50 microCi of drug in 10%ethanol saline; type: ADME, organism-based, Adipose tissue; method in brief: as §2
Rattus norvegicus [37] = assay: Tested in vivo for the biodistribution in rat uterus/muscle at 1 hour after intravenous dose of 50 microCi of drug in 10%ethanol saline; type: ADME, organism-based, Muscle tissue; method in brief: as §3
Rattus norvegicus [38] = assay: Tested in vivo for the biodistribution in rat uterus/blood at 1 hour after intravenous dose of 50 microCi of the drug and 15 ug of estradiol; type: ADME, organism-based; method in brief: as §3

- Injected (Rattus norvegicus [1]): 3.244%
- Injected (Rattus norvegicus [2]): 0.739%
- Injected (Rattus norvegicus [3]): 0.38%
- Injected (Rattus norvegicus [4]): 1.384%
- Injected (Rattus norvegicus [5]): 1.661%
- Injected (Rattus norvegicus [6]): 18.26%
- BSI [7]: 116
- Injected (Rattus norvegicus [8]): 12.99%
- Injected (Rattus norvegicus [9]): 1.038%
- logP [10]: 2.87
- Injected (Rattus norvegicus [11]): 2.548%
- Injected (Rattus norvegicus [12]): 3.51%
- Injected (Rattus norvegicus [13]): 0.525%
- Injected (Rattus norvegicus [14]): 66.26%
- Injected (Rattus norvegicus [15]): 0.284%
- Injected (Rattus norvegicus [16]): 0.101%
- Injected (Rattus norvegicus [17]): 32.76%
- Injected (Rattus norvegicus [18]): 3.708%
- Injected (Rattus norvegicus [19]): 5.2%
- Injected (Rattus norvegicus [20]): 0.973%
- Injected (Rattus norvegicus [21]): 2.129%
- NSB [22]: 0.67
- Injected (Rattus norvegicus [23]): 0.389%
- Injected (Rattus norvegicus [24]): 129.8%
- Injected (Rattus norvegicus [25]): 1.961%
- relative binding affinity (RBA) [26]: 0.037
- relative binding affinity (RBA) [27]: < 0.01
- Injected (Rattus norvegicus [28]): 1.477%
- Injected (Rattus norvegicus [29]): 0.44%
- Injected (Rattus norvegicus [30]): 0.852%
- Injected (Rattus norvegicus [31]): 0.679%
- Injected (Rattus norvegicus [32]): 0.858%
- Injected (Rattus norvegicus [33]): 5.25%
- Injected (Rattus norvegicus [34]): 0.454%
- Injected (Rattus norvegicus [35]): 2.007%
- Injected (Rattus norvegicus [36]): 1.538%
- Injected (Rattus norvegicus [37]): 24.31%
- Injected (Rattus norvegicus [38]): 7.52%
SMILES: C#C[C@]1(O)[C@@H](F)C[C@H]2[C@@H]3CCc4cc(O)ccc4[C@H]3[C@@H](OC)C[C@@]21C

- logP [10]: 3.26
- relative binding affinity (RBA) [26]: 100
- relative binding affinity (RBA) [27]: 100
SMILES: C[C@]12CC[C@@H]3c4ccc(O)cc4CC[C@H]3[C@@H]1CC[C@@H]2O [ESTRADIOL]

- BSI [7]: 243
- logP [10]: 3.01
- NSB [22]: 0.76
- relative binding affinity (RBA) [26]: 0.071
- relative binding affinity (RBA) [27]: 0.023
SMILES: C#C[C@]1(O)CC[C@H]2[C@@H]3CCc4cc(O)ccc4[C@H]3[C@@H](OC)C[C@@]21C [MOXESTROL]

- BSI [7]: 151
- logP [10]: 2.72
- NSB [22]: 0.57
- relative binding affinity (RBA) [26]: 1.72
- relative binding affinity (RBA) [27]: 0.26
SMILES: CO[C@H]1C[C@]2(C)[C@@H](O)CC[C@H]2[C@@H]2CCc3cc(O)ccc3[C@H]21
